Measurements: ChEMBL document CHEMBL5236549, “Discovery of 2-Sulfinyl-Diazabicyclooctane Derivatives, Potential Oral β-Lactamase Inhibitors for Infections Caused by Serine β-Lactamase-Producing Enterobacterales” (J Med Chem, 2021)

Assays:
[1] = Inhibition of bacterial beta-lactamase OXA-48 using nitrocefin as substrate incubated for 20 mins; parameters: species or system Bacteria
Summary of the method: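 Nitrocefin hydrolysis read by absorbance. Enzyme titrated to give about 0.2 absorbance change over the no-enzyme control. Enzyme added to nitrocefin (final 50 μg/mL) plus inhibitor, no preincubation, read after 20 min at 35 °C. IC50 is 50% reduction of hydrolysis. N = 1.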

[2] = test system: Klebsiella pneumoniae; assay: Antibacterial activity against Klebsiella pneumoniae SR09603 assessed as reduction in bacterial growth by measuring minimum […] concentration incubated for 16 to 20 hrs by CLSI based two-fold serial dilution method; settings: time 16-20 hrs
[3] = test system: Enterobacter cloacae; assay: Antibacterial activity against Enterobacter cloacae SR36276 assessed as inhibition of bacterial growth incubated for 16 to 20 hrs by CLSI based two-fold serial dilution method
[4] = test system: Klebsiella pneumoniae; assay: Antibacterial activity against Klebsiella pneumoniae SR200263 assessed as inhibition of bacterial growth incubated for 16 to 24 hrs by CLSI based two-fold serial dilution method; format: functional; settings: time 16-24 hrs
Summary of the method: (§1)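 CLSI broth microdilution in cation-adjusted Mueller Hinton broth, twofold serial dilutions, about 5 × 10⁴ cfu/well from OD625, 35 °C for 16−20 h. MIC is the lowest concentration with no visible growth.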

[5] = test system: Enterobacter cloacae; assay: Antibacterial activity against Enterobacter cloacae SR100108 assessed as inhibition of bacterial growth incubated for 16 to 20 hrs by CLSI based two-fold serial dilution method
[6] = test system: Klebsiella pneumoniae; assay: Antibacterial activity against Klebsiella pneumoniae SR09635 assessed as reduction in bacterial growth by measuring minimum […] concentration incubated for 16 to 20 hrs by CLSI based two-fold serial dilution method; settings: time 16-20 hrs
[7] = test system: Escherichia coli; assay: Antibacterial activity against Escherichia coli ATCC SR09613 assessed as inhibition of bacterial growth incubated for 16 to 20 hrs by CLSI based two-fold serial dilution method
[8] = test system: Klebsiella pneumoniae; assay: Antibacterial activity against Klebsiella pneumoniae SR09603 assessed as inhibition of bacterial growth incubated for 16 to 20 hrs by CLSI based two-fold serial dilution method
[9] = test system: Klebsiella pneumoniae; assay: Antibacterial activity against Klebsiella pneumoniae SR201325 assessed as inhibition of bacterial growth incubated for 16 to 20 hrs by CLSI based two-fold serial dilution method
[10] = test system: Klebsiella pneumoniae; assay: Antibacterial activity against Klebsiella pneumoniae SR09635 assessed as inhibition of bacterial growth incubated for 16 to 20 hrs by CLSI based two-fold serial dilution method
[11] = AUC in rat at 1 mg/kg,iv by LC/MS/MS analysis; format: ADME, organism-based; parameters: dose 1 mg/kg, route iv; settings: in vivo
Summary of the method: (§2)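 Plasma of the parent acid measured by LC/MS/MS (methanol precipitation, positive ESI, external standard); oral values follow prodrug dosing (rat fed, dog and monkey fasted). AUC from 0 h to last time point by linear trapezoid; F from oral AUC versus iv AUC of the parent. N = 2 (rat, dog), N = 3 (monkey, mouse).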

[12] = Half life in dog at 5 mg/kg,iv by LC/MS/MS analysis; format: ADME, organism-based, Canis lupus familiaris; settings: in vivo
Summary of the method: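 After iv dosing, T1/2 taken as ln 2/kel, with kel from the slope of the log concentration–time profile. Plasma levels measured by LC/MS/MS with an external standard.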

[13] = AUC in monkey at 5 mg/kg,iv by LC/MS/MS analysis; format: ADME, organism-based, Macaca mulatta; parameters: dose 5 mg/kg, route iv; settings: rhesus monkey, in vivo; summary of the method: as §2
[14] = test system: Klebsiella pneumoniae; assay: Antibacterial activity against Klebsiella pneumoniae ATCC SR201218 assessed as reduction in bacterial growth by measuring minimum […] concentration incubated for 16 to 24 hrs by CLSI based two-fold serial dilution method; format: functional; settings: time 16-24 hrs
Summary of the method: (§3)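 MPC₁ by broth microdilution: twofold serial dilutions of inhibitor in cation-adjusted Mueller Hinton broth containing ceftibuten at 1 μg/mL. Inoculum about 5 × 10⁴ cfu/well final, set from OD625. Incubation at 35 °C for 16−20 h. […] N = 1.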

[15] = test system: Klebsiella pneumoniae; assay: Antibacterial activity against Klebsiella pneumoniae SR100758 assessed as reduction in bacterial growth by measuring minimum […] concentration incubated for 16 to 24 hrs by CLSI based two-fold serial dilution method; format: functional; settings: time 16-24 hrs
Summary of the method: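 Inhibitor twofold serially diluted in cation-adjusted Mueller Hinton broth containing ceftibuten 1 μg/mL. About 5 × 10⁴ cfu/well, 35 °C for 16−20 h. […] N = 1.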

[16] = test system: Enterobacter cloacae; assay: Antibacterial activity against Enterobacter cloacae SR36276 assessed as reduction in bacterial growth by measuring minimum […] concentration incubated for 16 to 20 hrs by CLSI based two-fold serial dilution method; settings: time 16-20 hrs
[17] = test system: Klebsiella pneumoniae; assay: Antibacterial activity against Klebsiella pneumoniae ATCC BAA1705 assessed as inhibition of bacterial growth incubated for 16 to 20 hrs by CLSI based two-fold serial dilution method
[18] = Total clearance in mouse at 10 mg/kg,iv by LC/MS/MS analysis; format: ADME, organism-based; settings: in vivo
Summary of the method: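 Intravenous dosing (mouse 10, rat 1, dog 5, monkey 5 mg/kg); plasma quantified by LC/MS/MS after methanol precipitation with external standard; AUC by linear trapezoidal approximation; CLtot = dose/AUC.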

[19] = test system: Escherichia coli; assay: Antibacterial activity against Escherichia coli ATCC SR34100 assessed as reduction in bacterial growth by measuring minimum […] concentration incubated for 16 to 24 hrs by CLSI based two-fold serial dilution method; format: functional; settings: time 16-24 hrs; summary of the method: as §3
[20] = test system: Klebsiella pneumoniae; assay: Antibacterial activity against Klebsiella pneumoniae SR200263 assessed as reduction in bacterial growth by measuring minimum […] concentration incubated for 16 to 20 hrs by CLSI based two-fold serial dilution method; settings: time 16-20 hrs
[21] = test system: Klebsiella pneumoniae; assay: Antibacterial activity against Klebsiella pneumoniae ATCC SR201218 assessed as inhibition of bacterial growth incubated for 16 to 20 hrs by CLSI based two-fold serial dilution method
[22] = test system: Klebsiella pneumoniae; assay: Antibacterial activity against Klebsiella pneumoniae SR100758 assessed as inhibition of bacterial growth incubated for 16 to 24 hrs by CLSI based two-fold serial dilution method; format: functional; settings: time 16-24 hrs; summary of the method: as §1
[23] = AUC in mouse at 10 mg/kg,iv by LC/MS/MS analysis; format: ADME, organism-based; parameters: dose 10 mg/kg, route iv; settings: in vivo; summary of the method: as §2
[24] = Stability of the compound in phosphate buffer at pH 7.0 assessed as parent compound remaining at 40 degreeC measured after 16 hrs; format: physicochemical; settings: read-out: Stability
Summary of the method: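 Compound held in pH 7.0 phosphate buffer at 40 °C for 16 h; amount remaining reported as %.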

[25] = test system: Klebsiella pneumoniae; assay: Antibacterial activity against Klebsiella pneumoniae ATCC BAA1705 assessed as reduction in bacterial growth by measuring minimum potentiating concentration incubated for 16 to 20 hrs by CLSI based two-fold serial dilution method; settings: time 16-20 hrs
[26] = Stability in rat serum assessed as compound remaining at 5 micromol/L incubated for 30 mins by LC-MS/MS analysis; format: ADME, cell-free; settings: dose 5 µmol/L, read-out: Stability
Summary of the method: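 Pooled rat serum incubated with 5 μmol/L compound for 30 min at 37 °C, in duplicate; aliquot mixed with methanol, centrifuged, supernatant analysed by LC/MS/MS for % remaining.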

IC50 [1]: 443 nM
MIC [3]: > 32 µg/mL
MIC [4]: 32 µg/mL
MIC [5]: > 32 µg/mL
MIC [7]: 32 µg/mL
MIC [8]: 32 µg/mL
MIC [9]: > 32 µg/mL
MIC [10]: 32 µg/mL
AUC [11]: 620 ng·h/mL
half-life [12]: 54 min
AUC [13]: 13800 ng·h/mL
MIC [17]: 32 µg/mL
clearance [18]: 34.7 mL/min/kg
MIC [21]: > 32 µg/mL
MIC [22]: > 32 µg/mL
AUC [23]: 4920 ng·h/mL
remaining at 16 h [24]: 95%
remaining at 0.5 h, 5 µM [26]: 85%
SMILES: C[S@@+]([O-])[C@@H]1CC[C@@H]2CN1C(=O)N2O[C@H](F)C(=O)[O-].[Na+]
MPC [2]: 0.125 µg/mL
MPC [6]: 2 µg/mL
MPC [14]: 2 µg/mL
MPC [15]: 0.25 µg/mL
MPC [16]: 2 µg/mL
MPC [19]: 0.125 µg/mL
MPC [20]: 0.125 µg/mL
MPC [25]: 0.063 µg/mL
